Data set [1] relates to Rattus norvegicus. Nature of the data set: Behavioral toxicity in po dosed Sprague-Dawley albino rat after 0.5 hrs. The data set is classed as organism-based. Particulars: in vivo. In outline:
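Oral dosing in male albino Sprague-Dawley rats with behavioral toxicity observation at set times after dosing, doses up to 500 mg/kg.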

Data set [2] concerns Mus musculus. Nature of the data set: Antiinflammatory activity in albino mouse assessed as reduction in formalin-induced late inflammation at 15 mg/kg, ip relative to control. The data set is classed as functional. Also noted: scale not given: the % may be the effect or the level left. The settings on record: route intraperitoneal. In short, it runs like this:
(§1)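 Male albino mice, 16 per trial (8 given vehicle ip, 8 given 15 mg/kg ip); 0.5% formalin injected into hind paw; paw-licking time recorded in 2 min intervals for 45 min; acute and late (inflammatory) phases expressed as percent of control.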

Data set [3] relates to Mus musculus. The experiment in a line: Anticonvulsant activity in ip dosed albino mouse assessed as inhibition of maximal electroshock-induced seizures after […]. The format is functional.
Data set [4] has as its system Mus musculus. The experiment in a line: Anticonvulsant activity in ip dosed albino mouse assessed as protection against 6 Hz electric shock-induced seizures after […]. The data set is classed as functional.
For data set [5], the system named is Rattus norvegicus. The experiment in a line: Anticonvulsant activity in po dosed Sprague-Dawley albino rat assessed as inhibition of maximal electroshock-induced seizures after 0.5 hrs. The data set is classed as functional.
The subject of data set [6] is Mus musculus. Nature of the data set: Antiinflammatory activity in albino mouse assessed as reduction in formalin-induced acute inflammation at 15 mg/kg, ip relative to control. Also noted: scale not given: the % may be the effect or the level left. The data set is classed as functional. The settings on record: route intraperitoneal. In outline:
as §1

Data set [7] has as its system Mus musculus. The experiment in a line: Anticonvulsant activity in albino mouse assessed as protection against subcutaneous metrazole-induced seizures up to 300 mg/kg, ip after 0.5 hrs. The format is functional, organism-based. Also on record: dose 300 mg/kg. In outline: (§2)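 Male albino Carworth Farms No. 1 mice dosed ip under NIH Anticonvulsant Screening Program; subcutaneous Metrazol seizure challenge at 0.5 and 4 h after doses up to 300 mg/kg.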

Data set [8] deals with Rattus norvegicus. Nature of the data set: Antiallodynic activity in Sprague-Dawley albino rat sciatic nerve ligation model of neuropathic pain assessed as fold attenuation of mechanical allodynia at 12 mg/kg, ip after 1 hr relative to control. The format is functional. The settings on record: route intraperitoneal. In outline: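 Male albino Sprague-Dawley rats; sciatic nerve ligated on right side, sham exposure on left; after 7 d recovery, animals on wire mesh platform, 30–60 min acclimation. Baseline 50% paw withdrawal threshold by calibrated von Frey fibres held 6 s, stepping down after a positive response; threshold re-measured after 12 mg/kg ip at time-to-peak effect in MES test.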

Data set [9] is filed under the species Rattus norvegicus. The experiment in a line: Protective index, ratio of TD50 for Sprague-Dawley albino rat to anticonvulsant ED50 for Sprague-Dawley albino rat. The data set is classed as functional. In short, it runs like this: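 Rat, oral: behavioral-toxicity TD50 divided by MES ED50, both in mg/kg.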
The species entered for data set [10] is Mus musculus. Nature of the data set: Protective index, ratio of TD50 for albino mouse to anticonvulsant ED50 for albino mouse. The format is functional.
Data set [11] relates to Mus musculus. Nature of the data set: Anticonvulsant activity in albino mouse assessed as protection against subcutaneous metrazole-induced seizures up to 300 mg/kg, ip after 4 hrs. The data set is classed as functional, organism-based. Also on record: dose 300 mg/kg. In outline: as §2

Active and inactive are the calls of the source.

Regarding `COC[C@@H](NC(C)=O)C(=O)NCc1ccc(OCc2cccc(F)c2)cc1`, the TD50 in the data set on Rattus norvegicus [1] was over 500 mg/kg. For the same compound, the Activity in the data set on Mus musculus [2] stood at 44%; in the data set with Mus musculus [6], 35%. Besides, the ED50 with Mus musculus [3] was 13 mg/kg; with Mus musculus [4], 10 mg/kg; in the data set with Rattus norvegicus [5] it was 14 mg/kg. In addition, the outcome with Mus musculus [7] and with Mus musculus [11] was inactive. In addition, in the data set with Rattus norvegicus [8], the “fold change (FC)” value is 11.2. Besides, the “Ratio TD50/ED50” value in the data set filed under Rattus norvegicus [9] was over 36; in the data set filed under Mus musculus [10] it was 2.

(Values after ChEMBL document CHEMBL1157779, “Merging the structural motifs of functionalized amino acids and alpha-aminoamides: compounds with significant anticonvulsant activities” (J Med Chem, 2010).)
